Results published in ChEMBL document CHEMBL1139494, “In vitro and in vivo anti-leishmanial activity of triterpenoid saponins isolated from Maesa balansae and some chemical derivatives” (J Med Chem, 2005).
Values after ≈ are worked out from the molar mass of the structure shown.

Assays:
[1] = system: MRC5; experiment: Cytotoxic concentration against human lung fibroblast MRC-5 cells; format: functional
Outline: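 Human lung fibroblasts grown in MEM + 5% heat-inactivated FCS, about 5000 cells/well, exposed to compound in triplicate. Viability read after 7 days with Alamar Blue fluorescent dye and expressed as percent reduction versus untreated wells. CC50 estimated from log-concentration plot; value is mean of three replicates.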

[2] = system: Leishmania infantum; experiment: (§1) Inhibitory concentration against intracellular amastigotes of Leishmania infantum; format: functional
Outline: (§2)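 Mouse peritoneal macrophages elicited by intraperitoneal 2% potato starch and harvested ~24 h later in RPMI-1640. Each well held 3 × 10^4 macrophages plus 3 × 10^5 parasites with compound, final 0.5–32 µg/mL, in triplicate. After 5 days at 37 °C, Giemsa-stained intracellular amastigotes counted microscopically, expressed as percent reduction vs untreated; mean of three replicates.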

[3] = system: Leishmania infantum; experiment: as §1; format: functional, organism-based; outline: as §2
[4] = system: Leishmania infantum; experiment: Lowest dose (single subcutaneous administration) causing >90% reduction of liveramastigotes of Leishmania infantum in mouse; format: functional
Outline: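 Male BALB/c mice given 10^7 L. infantum amastigotes (from spleen of infected donor hamster) intravenously via lateral tail vein on day 0, three per group. Single subcutaneous dose in isotonic saline (filter-sterilized, diluted from 2 mg/mL stock) given day 0. At 7 days post-treatment, Giemsa-stained liver impression smears scored for amastigotes per liver cell.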

[5] = Leishmania infantum, read-out: IC50

For C[C@@H]1OC(O[C@H]2C(O)[C@@H](O)C(CO)O[C@H]2OC2[C@H](O)C(C(=O)O)O[C@@H](O[C@H]3CC[C@@]4(C)C(CC[C@]5(C)C4CC[C@]46O[C@H](O)[C@]7(C4CC(C)(C)[C@@H](OC(=O)c4ccccc4)[C@@H]7OC(=O)/C=C\c4ccccc4)[C@H](O)C[C@]65C)C3(C)C)[C@H]2O[C@@H]2OC(CO)[C@@H](O)C(O)[C@@H]2O)C(OC2O[C@@H](C)[C@H](O)C(O)[C@@H]2O)[C@@H](O)C1O (stereo partly specified), the CC50 [1] was 0.5 µg/mL (≈ 0.326 µM), the IC90 [2] was 0.031 µg/mL (≈ 0.0202 µM) and the IC50 [3, 5] was 0.018 µg/mL (≈ 0.0117 µM). It also gave a Dose [4] of 0.8 mg/kg.
C[C@@H]1OC(O[C@H]2C(O)[C@@H](O)C(CO)O[C@H]2OC2[C@H](O)C(C(=O)O)O[C@@H](O[C@H]3CC[C@@]4(C)C(CC[C@]5(C)C4CC[C@]46O[C@H](O)[C@]7(C4CC(C)(C)[C@@H](OC(=O)c4ccccc4)[C@@H]7OC(=O)/C=C/c4ccccc4)[C@H](O)C[C@]65C)C3(C)C)[C@H]2O[C@@H]2OC(CO)[C@@H](O)C(O)[C@@H]2O)C(OC2O[C@@H](C)[C@H](O)C(O)[C@@H]2O)[C@@H](O)C1O (stereo partly specified) showed a CC50 [1] of 0.5 µg/mL (≈ 0.326 µM), an IC90 [2] of 0.012 µg/mL (≈ 0.00782 µM) and an IC50 [3, 5] of 0.007 µg/mL (≈ 0.00456 µM). The Dose [4] was 0.2 mg/kg.
Work on C/C=C(/C)C(=O)O[C@H]1[C@H](OC(=O)/C=C\c2ccccc2)[C@@]2(C=O)C(CC1(C)C)C1=CCC3[C@@]4(C)CC[C@H](O)C(C)(C)C4CC[C@@]3(C)[C@]1(C)C[C@H]2O (stereo partly specified) yielded a CC50 [1] of over 32 µg/mL, an IC90 [2] of over 32 µg/mL and an IC50 [3, 5] of 22 µg/mL (≈ 31.4 µM).
For C[C@@H]1OC(O[C@H]2C(O)[C@@H](O)C(CO)O[C@H]2OC2[C@H](O)C(C(=O)O)O[C@@H](O[C@H]3CC[C@@]4(C)C(CC[C@]5(C)C4CC[C@]46O[C@H](O)[C@]7(C4CC(C)(C)[C@@H](O)[C@@H]7O)[C@H](O)C[C@]65C)C3(C)C)[C@H]2O[C@@H]2OC(CO)[C@@H](O)C(O)[C@@H]2O)C(OC2O[C@@H](C)[C@H](O)C(O)[C@@H]2O)[C@@H](O)C1O (stereo partly specified), the CC50 [1] was over 32 µg/mL, the IC90 [2] was over 32 µg/mL and the IC50 [3, 5] was over 32 µg/mL. For the same compound, the Dose [4] was over 40 mg/kg.
C[C@@H]1OC(O[C@H]2C(O)[C@@H](O)C(CO)O[C@H]2OC2[C@H](O)C(C(=O)O)O[C@@H](O[C@H]3CC[C@@]4(C)C(CC[C@]5(C)C4CC[C@]46O[C@H](O)[C@]7(C4CC(C)(C)[C@@H](OC(=O)c4ccccc4)[C@@H]7OC(=O)CCc4ccccc4)[C@H](O)C[C@]65C)C3(C)C)[C@H]2O[C@@H]2OC(CO)[C@@H](O)C(O)[C@@H]2O)C(OC2O[C@@H](C)[C@H](O)C(O)[C@@H]2O)[C@@H](O)C1O (stereo partly specified) showed a CC50 [1] of 0.3 µg/mL (≈ 0.195 µM), an IC90 [2] of 0.015 µg/mL (≈ 0.00977 µM) and an IC50 [3, 5] of 0.009 µg/mL (≈ 0.00586 µM).
C/C=C(/C)C(=O)O[C@H]1[C@H](OC(=O)/C=C/c2ccccc2)[C@@]23C(CC1(C)C)[C@]1(CCC4[C@@]5(C)CC[C@H](O[C@@H]6OC(C(=O)O)[C@@H](O)C(O[C@@H]7OC(CO)[C@H](O)C(O)[C@@H]7OC7O[C@@H](C)C(O)[C@H](O)C7OC7O[C@@H](C)[C@H](O)C(O)[C@@H]7O)[C@@H]6O[C@@H]6OC(CO)[C@@H](O)C(O)[C@@H]6O)C(C)(C)C5CC[C@@]4(C)[C@]1(C)C[C@H]2O)O[C@@H]3O (stereo partly specified) showed a CC50 [1] of 0.1 µg/mL (≈ 0.0662 µM), an IC90 [2] of 0.021 µg/mL (≈ 0.0139 µM) and an IC50 [3, 5] of 0.014 µg/mL (≈ 0.00926 µM). For the same compound, the Dose [4] was 0.4 mg/kg.
For CC1(C)CC2C3=CCC4[C@@]5(C)CC[C@H](O)C(C)(C)C5CC[C@@]4(C)[C@]3(C)C[C@@H](O)[C@@]2(C=O)[C@@H](OC(=O)/C=C\c2ccccc2)[C@@H]1OC(=O)c1ccccc1 (stereo partly specified), the CC50 [1] was over 32 µg/mL, the IC90 [2] was over 32 µg/mL and the IC50 [3, 5] was over 32 µg/mL.
With C/C=C(/C)C(=O)O[C@H]1[C@H](OC(=O)/C=C/c2ccccc2)[C@@]2(C=O)C(CC1(C)C)C1=CCC3[C@@]4(C)CC[C@H](O)C(C)(C)C4CC[C@@]3(C)[C@]1(C)C[C@H]2OC(C)=O (stereo partly specified) the CC50 [1] was over 32 µg/mL, the IC90 [2] was over 32 µg/mL and the IC50 [3, 5] was over 32 µg/mL.
C/C=C(/C)C(=O)O[C@H]1[C@H](OC(=O)CCc2ccccc2)[C@@]23C(CC1(C)C)[C@]1(CCC4[C@@]5(C)CC[C@H](O[C@@H]6OC(C(=O)O)[C@@H](O)C(O[C@@H]7OC(CO)[C@H](O)C(O)[C@@H]7OC7O[C@@H](C)C(O)[C@H](O)C7OC7O[C@@H](C)[C@H](O)C(O)[C@@H]7O)[C@@H]6O[C@@H]6OC(CO)[C@@H](O)C(O)[C@@H]6O)C(C)(C)C5CC[C@@]4(C)[C@]1(C)C[C@H]2O)O[C@@H]3O (stereo partly specified) was tested, and the CC50 [1] was 0.6 µg/mL (≈ 0.396 µM), the IC90 [2] was 0.03 µg/mL (≈ 0.0198 µM) and the IC50 [3, 5] was 0.018 µg/mL (≈ 0.0119 µM).
In the case of C/C=C(/C)C(=O)O[C@H]1[C@H](OC(=O)/C=C\c2ccccc2)[C@@]23C(CC1(C)C)[C@]1(CCC4[C@@]5(C)CC[C@H](O[C@@H]6OC(C(=O)O)[C@@H](O)C(O[C@@H]7OC(CO)[C@H](O)C(O)[C@@H]7OC7O[C@@H](C)C(O)[C@H](O)C7OC7O[C@@H](C)[C@H](O)C(O)[C@@H]7O)[C@@H]6O[C@@H]6OC(CO)[C@@H](O)C(O)[C@@H]6O)C(C)(C)C5CC[C@@]4(C)[C@]1(C)C[C@H]2O)O[C@@H]3O (stereo partly specified), the CC50 [1] is reported as 0.5 µg/mL (≈ 0.331 µM), the IC90 [2] is reported as 0.094 µg/mL (≈ 0.0622 µM) and the IC50 [3, 5] is reported as 0.023 µg/mL (≈ 0.0152 µM). For the same compound, the Dose [4] was over 0.8 mg/kg.
In the case of CC(=O)O[C@@H]1C[C@]2(C)[C@@]3(CCC4[C@@]5(C)CC[C@H](O[C@@H]6OC(C(=O)O)[C@@H](O)C(O[C@@H]7OC(CO)[C@H](O)C(O)[C@@H]7OC7O[C@@H](C)C(O)[C@H](O)C7OC7O[C@@H](C)[C@H](O)C(O)[C@@H]7O)[C@@H]6O[C@@H]6OC(CO)[C@@H](O)C(O)[C@@H]6O)C(C)(C)C5CC[C@]42C)O[C@H](O)[C@]12C3CC(C)(C)[C@@H](OC(=O)c1ccccc1)[C@@H]2OC(=O)/C=C/c1ccccc1 (stereo partly specified), the CC50 [1] is reported as 8 µg/mL (≈ 5.08 µM), the IC90 [2] is reported as 0.125 µg/mL (≈ 0.0793 µM) and the IC50 [3, 5] is reported as 0.046 µg/mL (≈ 0.0292 µM). For the same compound, the Dose [4] was over 0.8 mg/kg.
Compound C/C=C(/C)C(=O)O[C@H]1[C@H](OC(=O)/C=C/c2ccccc2)[C@@]23C(CC1(C)C)[C@]1(CCC4[C@@]5(C)CC[C@H](O[C@@H]6OC(C(=O)O)[C@@H](O)C(O[C@@H]7OC(CO)[C@H](O)C(O)[C@@H]7OC7O[C@@H](C)C(O)[C@H](O)C7OC7O[C@@H](C)[C@H](O)C(O)[C@@H]7O)[C@@H]6O[C@@H]6OC(CO)[C@@H](O)C(O)[C@@H]6O)C(C)(C)C5CC[C@@]4(C)[C@]1(C)C[C@H]2OC(C)=O)O[C@@H]3O (stereo partly specified) has a CC50 [1] of 8 µg/mL (≈ 5.15 µM), an IC90 [2] of 0.125 µg/mL (≈ 0.0805 µM) and an IC50 [3, 5] of 0.041 µg/mL (≈ 0.0264 µM). For the same compound, the Dose [4] was over 0.8 mg/kg.
CC(=O)O[C@@H]1C[C@]2(C)C(=CCC3[C@@]4(C)CC[C@H](O)C(C)(C)C4CC[C@]32C)C2CC(C)(C)[C@@H](OC(=O)c3ccccc3)[C@H](OC(=O)/C=C/c3ccccc3)[C@@]21C=O (stereo partly specified) gave a CC50 [1] of over 32 µg/mL, an IC90 [2] of over 32 µg/mL and an IC50 [3, 5] of over 32 µg/mL.
STIBOGLUCONATE [listing 1 of 2 here] gave a CC50 [1] of over 32 µg/mL, an IC90 [2] of over 32 µg/mL and a DOSE [4] of over 40 mg/kg.
Work on STIBOGLUCONATE [listing 2 of 2 here] yielded an IC50 [3] of 5.6 µg/mL.
CC1(C)CC2C3=CCC4[C@@]5(C)CC[C@H](O)C(C)(C)C5CC[C@@]4(C)[C@]3(C)C[C@@H](O)[C@@]2(C=O)[C@@H](OC(=O)/C=C/c2ccccc2)[C@@H]1OC(=O)c1ccccc1 (stereo partly specified) showed a CC50 [1] of 32 µg/mL (≈ 44.3 µM), an IC90 [2] of over 16 µg/mL and an IC50 [3, 5] of 8 µg/mL (≈ 11.1 µM). It also gave a Dose [4] of over 40 mg/kg.
With CC=C(C)C(=O)O[C@H]1[C@H](OC(=O)/C=C/c2ccccc2)[C@@]2(C=O)C(CC1(C)C)C1=CCC3[C@@]4(C)CC[C@H](O)C(C)(C)C4CC[C@@]3(C)[C@]1(C)C[C@H]2O (stereo partly specified) the CC50 [1] was over 32 µg/mL, the IC90 [2] was over 32 µg/mL and the IC50 [3, 5] was over 32 µg/mL.
Work on C[C@@H]1[C@H](O)[C@@H](C)/C=C/C=C/C=C/C=C/C=C/C=C/C=C/[C@H](O[C@@H]2O[C@H](C)[C@@H](O)[C@H](N)[C@@H]2O)C[C@@H]2O[C@](O)(C[C@@H](O)C[C@@H](O)[C@H](O)CC[C@@H](O)C[C@@H](O)CC(=O)O[C@H]1C)C[C@H](O)[C@H]2C(=O)O [AMPHOTERICIN B] yielded a CC50 [1] of over 32 µg/mL, an IC90 [2] of 0.373 µg/mL (≈ 0.404 µM) and an IC50 [3, 5] of 0.285 µg/mL (≈ 0.308 µM). It also gave a Dose [4] of over 10 mg/kg.
